# Compounds with a hit are over-represented: about 1.2% of the library has one in this group of screens.
# Runt-CBFb FRET – inhibitors of human RUNX1 Runt domain binding to CBFb; Q01196+Q13951; Cerulean-Runt/Venus-CBFb FRET ratio 530/480, 1 h; inhibition, % at 20 µM; hit rate 0.46% among 220,000; AID 1496;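 active means inhibition over about 50% at 20 µM in the single-dose screen, limit read from the data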;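 further: 0% = DMSO wells and 100% = excess unlabeled CBFb competitor control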
# Target sequence (Q01196 whole entry, looked up, the tested form may be a part): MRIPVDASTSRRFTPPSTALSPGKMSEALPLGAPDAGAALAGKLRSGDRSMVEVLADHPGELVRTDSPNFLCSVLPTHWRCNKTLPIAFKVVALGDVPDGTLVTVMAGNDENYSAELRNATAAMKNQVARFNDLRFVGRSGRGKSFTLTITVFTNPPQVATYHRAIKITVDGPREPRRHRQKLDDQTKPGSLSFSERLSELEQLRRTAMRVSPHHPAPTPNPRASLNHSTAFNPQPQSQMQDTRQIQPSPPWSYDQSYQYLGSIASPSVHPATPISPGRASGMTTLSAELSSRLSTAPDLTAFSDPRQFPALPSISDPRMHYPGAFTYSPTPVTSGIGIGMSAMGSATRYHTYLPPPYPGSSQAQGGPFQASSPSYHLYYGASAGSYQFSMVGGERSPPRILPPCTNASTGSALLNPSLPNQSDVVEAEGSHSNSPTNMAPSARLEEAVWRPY
# Target sequence (Q13951 whole entry, looked up, the tested form may be a part): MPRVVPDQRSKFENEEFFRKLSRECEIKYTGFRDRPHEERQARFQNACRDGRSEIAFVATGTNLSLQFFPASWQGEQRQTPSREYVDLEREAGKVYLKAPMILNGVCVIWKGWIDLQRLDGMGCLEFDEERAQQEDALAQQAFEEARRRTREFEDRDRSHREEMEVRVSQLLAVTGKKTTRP
#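 Assay system: Cerulean-Runt domain / Medium: Tris 50 mM pH 7.5, KCl, K2SO4, 0.01% BSA / Timing: protein complex preformed 1 h, compound exposure 1 h, room temperature, dark / Measured by: FRET, excitation 422 nm, emission at 530 and 480 nm / Evaluation: loss of energy transfer signal / Control set: 5 µM unlabeled CBFb as full-inhibition high control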
# RanGTP-Imp inh – disruptors of Ran-importin-beta complex formation – biochemical, FRET, CFP-Ran, YFP-importin-beta, homogeneous, primary screen. cell-free CFP-Ran/YFP-importin-beta FRET ratio. inhibition, % (no concentration beside the values). hit rate 1.1% among 300,000. AID 2216;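 active means more than half of the replicate wells show a fall in the fluorescence ratio signal beyond about 16%, limit read from the data, passing the limit was not always enough; inconclusive means exactly half of the replicate wells pass the set limit; inactive means fewer than half of replicates pass the limit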;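 further: 0% = DMSO wells and 100% = Ran loaded with GDP instead of GTP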
# Runt-SMMHC FRET – inhibitors of human RUNX1 Runt domain binding to CBFb-SMMHC | Q01196+Q13951 | Cerulean-Runt/Venus-CBFb-SMMHC FRET ratio 530/480, 1 h | inhibition, % at 20 µM | hit rate 0.74% among 220,000;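 active means mean inhibition across duplicate retests at 20 µM reaching about 50%, limit read from the data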;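 further: 0% = DMSO wells and 100% = wells with excess untagged CBFb-SMMHC; inhibitors lower the FRET ratio by blocking Runt binding to CBFb-SMMHC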
# CaV13 FRET inh – Primary screen for inhibitors of IQ motif and Ca2+-dependent inactivation inhibitor domain binding in CACNA1D, Förster resonance energy transfer in living cells, …; HEK cells, CFP/YFP FRET ICDI-IQ, plate reader, 10 min; percent FRET-ratio fall versus neutral wells; inhibition, % at 12.3 µM; hit rate 0.098% among 340,000; AID 743397;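 active means mean replicate inhibition of at least 30% and at least 1% of replicates passing that level; inconclusive means only one of the two criteria is met; inactive means neither criterion is met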;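 further: 0% = median of the neutral control wells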
# * hit, by the source's call; u = inconclusive; x = no result given; + = active, no number.
SMILES,Runt-CBFb FRET,RanGTP-Imp inh,Runt-SMMHC FRET,CaV13 FRET inh
Cc1cc(O)cc(=O)n1Cc1ccccc1,x,-2,x,-5
Nc1c(C(=O)NCc2ccccc2)c2nc3ccccc3nc2n1CCCN1CCOCC1,79*,101*,76*,76*
CCc1cc(=O)oc2c(CNC(Cc3ccccc3)C(=O)O)c(O)ccc12 (centres undefined),x,1,x,-4
CCCN1CCc2c(sc(NC(=S)NC(=O)c3ccccc3)c2C#N)C1,3,159*,93*,16
COc1ccc(C2CC(c3ccccc3)=NN2c2ccc(/C=N/NC(=O)c3ccncc3)cc2)cc1 (centres undefined),-112,19*,-248,-13
C=CCN=C1NC(c2ccc(Cl)cc2)C(C(=O)OC)=C(C)N1Cc1cccc(C(F)(F)F)c1 (centres undefined),x,x,x,-3
CS(=O)(=O)C1=NSC2=NC(=O)/C(=C\c3ccc(-c4ccccc4)o3)C(=N)N21,39,x,82,x
CCCn1c2ccccc2c2cnn(CC(=O)NCCN(C)C)c(=O)c21,x,20*,x,-2
CCCCCOC(=O)c1c(N)n(CCOC)c2nc3ccccc3nc12,36,6,114*,-4
CCNC(=O)/C(C#N)=C/c1c(N2CCN(Cc3ccc4c(c3)OCO4)CC2)nc2c(C)cccn2c1=O,50*,9,63*,-1
Nc1nc(N)c(N=Nc2ccc(Cl)cc2)c(=O)[nH]1,2,-3,-3,1
Cc1ccc(-c2nc3ccccc3nc2-c2ccccc2)cc1,x,2,x,-3
Cc1cccn2c(=O)c3cc(C(=O)NCCN4CCOCC4)c(=N)n(CCN4CCOCC4)c3nc12,x,128*,x,13
COC(=O)C1=CN(c2ccc(Oc3ccccc3)cc2)C(N)=C(C#N)C1c1ccc(-c2ccccc2)cc1 (centres undefined),x,x,x,-18
CC(C)C[C@@H]1CN(CCCC[C@H]2CNC(=O)C(=O)N2CCC2CCCCC2)C(=O)C(=O)N1CCc1ccc(O)cc1,x,x,x,-9
COc1ccc(C2c3ccc(O)cc3Oc3ncn(Cc4ccco4)c(=N)c32)cc1 (centres undefined),97*,3,28,-6
CCCCc1cc(=O)oc2cc(C)cc(O)c12,x,1,-44,x
CC(C)Oc1ccc2c3c(c(=O)oc2c1)CCC3,-3,3,0,-3
C=CCn1c(=O)c(C#N)cc2c(=O)n3ccccc3nc21,10,75*,79*,x
O=c1oc2c(CN3CCN(CCO)CC3)c(O)ccc2cc1-c1ccccn1,11,156*,80*,+
COc1ccccc1N1CCN(S(=O)(=O)c2c(C)[nH]c(C)c2C(=O)N2CCCC2)CC1,x,4,x,-8
CCCCCCNC(=O)N[C@@H](C(=O)NCCC[C@H]1CN2C(=NC[C@@H]2Cc2ccccc2)N1CCc1cccc(OC)c1)C(C)C,37,2,63*,x
COC(=O)C1=CNC=C(C(=O)OC)C1c1cccc(OC)c1,42,6,100*,x
O=C(NCC1CCN(Cc2ccccc2F)CC1)Nc1cc(F)ccc1F,x,1,x,-3
CCCN1C(=O)N(c2cccc(C)c2)C(C)(O)CC1(C)C (centres undefined),0,4,-5,-4
SMILES,Runt-CBFb FRET,RanGTP-Imp inh,Runt-SMMHC FRET,CaV13 FRET inh
CCOC(=O)N1CCN(Cc2cc(Cl)c3cccnc3c2O)CC1,4,44*,-6,-4
CC1(C)Cc2c(c(N3CCOCC3)nc3sc(C(N)=O)c(N)c23)CO1,30,6,-5,-5
Cc1nc2ccccc2c(=O)n1Cc1ccco1,1,-9,-3,-3
CC(CC(F)(F)F)N1CCC(n2nccc2NC(=O)CCCc2ccccc2)CC1 (centres undefined),x,57*,x,-5
O=C(COC(=O)c1cc(Br)ccc1O)Nc1cccnc1Cl,x,-1,x,-7
CC(=O)NCCN=C(C)c1sc2ccccc2c1O,26,54*,60,x
Cc1ccccc1OCCC(=O)Nc1ccccc1C(=O)N1CCCCC1,x,x,x,-1
C[C@H](O)[C@@H]1CN2CCc3c([nH]c4ccccc34)[C@@H]2C[C@@H]1N(C)C(=O)OCc1ccccc1,x,x,x,-16
O=C(Nc1ccccc1)NN(C(=O)CCl)c1ccccc1,x,-3,x,-5
Cc1ccc2nc(N3CCN(S(=O)(=O)c4ccc5c(c4)OCCO5)CC3)c(C#N)cc2c1,10,6,33,-6
CCC(=O)Nc1c(C#N)c2nc3ccccc3nc2n1-c1ccccc1C,-5,u,-4,x
COc1ccc(-c2ccc(-c3noc(-c4ccccc4C)n3)c(OC)n2)cc1,5,23*,11,-6
CCOc1ccccc1-c1n[nH]c(=S)o1,5,3,-2,-4
O=C(Cn1nnc(-c2ccc(F)cc2)n1)OCC(=O)c1ccccc1,-1,20*,-6,-3
Cc1nc(CCNC(=O)Cc2ccc(F)cc2)cs1,0,-2,3,5
COc1ccccc1C1CN(c2ccc(F)cc2F)N=C1c1cccs1 (centres undefined),16,-10,83*,x
CCOC(=O)C1=C(C(F)(F)F)Nc2ncnn2C1c1cc(OC)ccc1OC (centres undefined),-1,3,3,-6
Nc1cccc2c1C(=O)N(C(=O)/C=C/c1cccc(Br)c1)C2=O,-49,34*,84*,-7
O=C(C=Cc1ccc2c(c1)OCO2)c1ccccc1,x,x,x,-6
Oc1oc(-c2ccccc2)nc1C=Nc1cccc2ccccc12,1,27*,9,-8
CCc1cc[n+](-c2nc3ccccc3nc2[N-]S(=O)(=O)c2ccc(Br)s2)cc1,-9,41*,69*,-6
Cc1cc(Oc2nc3ccccn3c(=O)c2/C=C(\C#N)C(=O)NC2CCS(=O)(=O)C2)ccc1Cl (centres undefined),x,59*,x,-5
CC(C)N1CC=C2C(C#N)=C(N)C(C#N)(C#N)C(c3ccccc3)C2C1 (centres undefined),74*,71*,63*,-8
CC1CCCC(N2CCN(C(=O)c3ccc([N+](=O)[O-])cc3)CC2)C1 (centres undefined),x,u,x,-20
N#CC1(C#N)C(c2ccccc2)OC23CCCCCC2C1(C#N)C(=N)O3 (centres undefined),40,u,80*,-5
CCCn1nc(NC(=O)C2CCCO2)c2cc3cc(C)ccc3nc21 (centres undefined),43,56*,59*,-6
COc1ccccc1N1CCN(C(=O)c2ccc3nc[nH]c3c2)CC1,2,0,-4,-3

# Bioassay records (PubChem)
